From PubChem BioAssay
ROMK mod: ROMK potassium channel modulators, primary screen, cell-based, thallium flux, MLSMR library. hit rate 2% among 130,000. Tet-inducible ROMK, thallium flux fluorescence; actives lie on both sides. ATP-sensitive inward rectifier potassium channel 1 (Homo sapiens), P48048. AID 1918, 2009. B-score at 10 µM;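 active means signal ratio slope over the read window, or its plate-corrected B-score, at least 3 SD from the plate mean, either direction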;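 further: B-score of the F/F0 ratio slope over 7 to 12 s after thallium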
Target sequence (P48048 whole entry, looked up): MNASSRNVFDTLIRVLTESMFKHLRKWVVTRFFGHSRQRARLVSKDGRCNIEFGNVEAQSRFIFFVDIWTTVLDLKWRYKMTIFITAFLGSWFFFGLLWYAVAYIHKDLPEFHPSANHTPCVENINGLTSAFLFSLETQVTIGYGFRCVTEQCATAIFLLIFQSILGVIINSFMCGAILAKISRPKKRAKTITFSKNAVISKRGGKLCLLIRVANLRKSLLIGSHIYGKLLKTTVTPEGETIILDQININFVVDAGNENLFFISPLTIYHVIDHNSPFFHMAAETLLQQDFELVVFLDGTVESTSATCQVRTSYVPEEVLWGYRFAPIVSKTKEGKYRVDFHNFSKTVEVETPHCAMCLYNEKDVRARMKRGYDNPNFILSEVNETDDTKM
Autophagy mod: autophagy modulators in MEF cells, primary screen, imaging, high-content, MEF GFP-LC3 | MEF GFP-LC3 puncta imaging; test concentration mostly 10 µM | calls only at 10 µM (by protocol) | hit rate 0.98% among 190,000 | AID 463193, 2010;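 active means percentage of spot-positive cells more than 3 SD above its plate mean, without a fluorescence outlier flag or 80% toxicity; inconclusive means no clear call, values can overlap the other calls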;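 further: spot-positive cell cutoff set from DMSO-treated cells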
Dynein transport: inhibitors of GR-EGFP nuclear translocation, primary screen, dynein cargo transport inhibitor project, imaging, high-content, 3617.4 mouse cells. hit rate 0.47% among 220,000. z-score, hits read low. test concentration mostly 20 µM; stimulated with dexamethasone, 1 µM; hits give low values;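 active means plate z-score of nuclear minus cytoplasmic receptor signal below a set negative limit, without overly bright fluorescence or cell loss, cut at about -3.5 in these data, passing the limit was not always enough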;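 further: z-score of nuclear minus cytoplasmic ring GR-EGFP intensity difference per well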
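Buffer or medium: Induction medium lacking tetracycline, stripped serum | Also added: Dexamethasone agonist, 1.0 µM final, for 30 min | Timing: 48 h induction, 1 h compound, 30 min dex at 37 °C | Detection: Formaldehyde fixation, Hoechst nuclear stain, 10x automated fluorescence imaging | Measure: Nuclear versus cytoplasmic GR-EGFP signal, averaged per well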
KCC2 mod: KCC2 cotransporter modulators, thallium flux, primary screen, cell-based, HEK293 KCC2, FluoZin-2 fluorescence, MLSMR. Solute carrier family 12 member 5 (Homo sapiens), Q9H2X9. KCC2 cells, thallium flux FluoZin-2 fluorescence. B-score of Tl+ flux slope (higher = more flux/activation; lower = inhibition) at 10 µM. hit rate 2.2% among 190,000. AID 1456, 2008;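 active means thallium flux slope and its plate-corrected score both differing from the plate sample mean at a set confidence after two filtering rounds, in either direction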;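 further: slope of fluorescence scaled to starting intensity during 10 to 20 s after thallium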
Redox H2O2 prof: compounds producing H2O2 with reducing agent – biochemical, NIH compound library profiling, artefact control for MLSCN library redox annotation, primary screen; DTT-dependent redox cycling H2O2, phenol red/HRP absorbance; 100% = 100 µM peroxide control, 0% = buffer; activation, % at 10 µM; hit rate 0.03% among 200,000; AID 878, 2007;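 active means activation of at least 50% relative to the plate's high and low controls in the primary single-dose screen; inactive means activation below 50%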;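 further: compound incubated with DTT at 0.8 mM final as the reducing agent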
KCC2 secondary: KCC2 modulators in sodium-free buffer, confirmation, cell-based, HEK293 KCC2, thallium flux, secondary assay | shares compounds with KCC2 mod | FluoZin2 fluorescence; hits give high values | normalised thallium flux (F/F0 slope) at 10 µM | hit rate 15% among 3,700 | AID 1713, 2009;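 active means thallium flux slope above the same plate's solvent-only control mean plus 3 SD; inconclusive means the two replicate wells disagree; inactive means no significant difference from solvent-only control wells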
KCC2 bumet counter: thallium flux persisting under bumetanide in KCC2 cells, confirmation, counter-screen for KCC2 modulator project, cell-based, HEK293 KCC2, FluoZin2, secondary assay 3; shares compounds with KCC2 mod; HEK293-KCC2 + bumetanide/ouabain; hits give high values; normalized thallium flux at 10 µM; hit rate 49% among 3,700;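 active means thallium entry rate above the same plate's blocked-transporter control wells by more than 3 SD; inconclusive means the two repeat wells disagree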;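 further: raw slope of fluorescence over initial fluorescence between 10 and 20 s after thallium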
KCC2 secondary2: KCC2 modulators without ouabain present, confirmation, cell-based, HEK293 KCC2, thallium flux, FluoZin2, secondary assay 2; thallium flux FluoZin2 fluorescence; actives lie on both sides; F/F0 rise rate, 10–20 s post-thallium; shares compounds with KCC2 mod; normalized thallium flux at 10 µM; hit rate 23% among 3,700;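 active means thallium flux slope more than 3 SD above or below the plate's solvent-only control mean, mostly below; inconclusive means the two repeat wells disagreed; inactive means no significant shift from solvent-only controls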;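 further: raw slope with 0.1% DMSO as baseline and bumetanide as block control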
HEK counter1: thallium flux modulation in parental HEK cells, confirmation, counter-screen for KCC2 modulator project, cell-based, counterscreen 1; shares compounds with KCC2 mod; HEK293 parental cells, thallium flux FluoZin2, ouabain; baseline-ratio fluorescence slope, 10–20 s after thallium; thallium flux rate (normalised fluorescence) at 10 µM; hit rate 46% among 3,700; AID 1716, 2009;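 active means thallium flux rate significantly above the same plate's solvent-only control wells, beyond their mean plus 3 SD; inconclusive means the two replicate wells gave conflicting results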
KCC2 retest ouab: KCC2 inhibitors and activators, ouabain retest, confirmation, HEK-KCC2 cells; hit rate 48% among 3,700; HEK293-KCC2, thallium flux FluoZin2 fluorescence; bidirectional: low = inhibitor, high = activator; shares compounds with KCC2 mod; raw Tl+ flux slope (below DMSO = inhibition, above = activation) at 10 µM;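 active means thallium flux slope beyond 3 SD from same-plate DMSO control mean in most replicates, usually higher, sometimes lower; inconclusive means repeat tests gave conflicting results; inactive means no significant difference from controls in most replicates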;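 further: slope of initial-normalized fluorescence between seconds 10 and 20 after thallium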
HEK293 Tl flux2: native HEK Tl+ uptake effects, second counter-screen – HEK cells, counterscreen 2, counter-screen for KCC2 modulator project, confirmation | shares compounds with KCC2 mod | HEK293 parental, thallium flux FluoZin-2 fluorescence slope | thallium flux slope at 10 µM | hit rate 33% among 3,700 | AID 1718, 2009;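 active means thallium flux slope above the same plate's solvent-control mean plus 3 SD in both duplicate wells; inconclusive means duplicate wells that disagreed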;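 further: run without ouabain in cells lacking the KCC2 cotransporter; slope of fluorescence scaled to its starting value between 10 and 20 s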
The depositor's hits bear a star; i = inactive; ? = inconclusive; . = no result shown. Sampled rows, rich in hits. Any-hit rate of the full collection: about 4.1%.

SMILES	ROMK mod	Autophagy mod	Dynein transport	KCC2 mod	Redox H2O2 prof	KCC2 secondary	KCC2 bumet counter	KCC2 secondary2	HEK counter1	KCC2 retest ouab	HEK293 Tl flux2
CC(C)Cn1c(=O)c(C(=O)N/N=C/c2cccc(F)c2)c(O)c2ccccc21	-0.112	i	0.76	0.803	0.2	.	.	.	.	.	.
Nc1nc(SCC(=O)Nc2ccc(Cl)cn2)n[nH]1	0.276	i	0.0585	12.7*	-0.4	0.0107	0.00613	0.0312	0.0085	0.0184	0.0107
CC[n+]1c(C)cc(C)n1-c1ccccc1	-0.295	i	0.124	0.602	-0.8	.	.	.	.	.	.
CC(C)NC(=O)c1ccc(-n2nc(C(F)(F)F)c3c2CCCC3)cc1	.	i	0.152	0.563	0.1	.	.	.	.	.	.
Cc1ncccc1C(=O)N1CCCC(CNC(=O)c2ccc(-c3ccccc3)cc2)C1 (stereo unspecified)	0.836	i	-1.11	-4.39*	-0.7	0.0107	0.00568	?	0.00811	0.0167*	0.0109
CN(C)S(=O)(=O)c1cccc(NC(=O)CCc2c[nH]c3ccccc23)c1	-0.121	i	-0.249	-1.12	-1.2	.	.	.	.	.	.
CCOc1ccccc1-n1c(=S)sc2c(=O)n(-c3ccccc3)c(=S)[nH]c21	0.179	i	-0.0441	-0.525	-0.7	.	.	.	.	.	.
CCC(=O)NC(=S)NNC(=O)c1ccc(OC)cc1	.	i	-0.517	1.02	0.9	.	.	.	.	.	.
COc1ccc(OC)c(-c2c3c([nH]c(=S)c2C#N)CCCC3)c1	.	i	0.0533	2.86	-0.1	.	.	.	.	.	.
CCOc1cc(CNCCc2ccc(S(N)(=O)=O)cc2)cc(Cl)c1OCc1ccccc1	-2.27	i	-2.99	.	-3.9	?	0.00458	0.0307	0.00811	0.0171	0.0112
N#CCSc1nnc(COc2cccc3ccccc23)n1-c1cccc(Cl)c1	-0.544	i	-0.443	7.57*	1.1	0.00719	?	0.0299	0.00812	0.0202	0.011
Cc1nonc1NC(=O)CSc1ccc(-c2ccccc2)nn1	-0.345	i	1.53	-8.02*	0.8	0.00746	0.00528	0.0217*	0.00663	?	0.0103
C/C(=N\NC(=S)NC(C)C)c1ccccc1	.	.	-0.44	5.76*	.	?	0.0204*	0.0283	0.00945*	0.0459*	?
COc1cccc(/C(=N/O)C2CC2c2ccc(Cl)cc2)c1 (stereo unspecified)	-0.151	i	-1.25	-0.638	-0.5	.	.	.	.	.	.
COc1ccc(/C(O)=C2/C(=O)C(=O)N(CCN(C)C)C2c2ccccn2)cc1OC (stereo unspecified)	0.176	i	-0.305	4*	0.4	0.00894	0.00737	0.0292	?	0.0213	?
